Screening results (PubChem BioAssay)
Wnt act = Wnt/beta-catenin pathway activation; activation, % at 9.35 µM; Wnt/beta-catenin reporter cell assay, activator, plate reader; 300,000 tested, 1.2% active; in the data active = activation above about 30%, passing the limit was not always enough; inconclusive = no clear call, values can overlap the other calls;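 note: 0% = neutral control wells and 100% = positive control wells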
PGC1a acetyl inh = PGC1a acetylation modulation, inhibitor mode; U2OS PGC1a acetylation, AlphaScreen anti-acetyl-lysine; with virally co-expressed GCN5 acetyltransferase; inhibition, % at 15.6 µM; 350,000 tested, 0.17% active; AID 651687;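 active = every replicate shows inhibition of at least 40%; inconclusive = mean inhibition at least 40% but some replicate below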;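 note: 0% = neutral control wells and 100% = positive control wells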
MITF TRPM1 HTS = MITF TRPM1 promoter activation in melanoma cells; activation, % at 12.5 µM; SK-MEL-5 TRPM1-promoter luciferase, 24 h; % of positive control, neutral wells = 0; 300,000 tested, 0.75% active; AID 588334;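 active = mean activation of at least 80% with every replicate also reaching 80%; inconclusive = mean reaches 80% but some replicate falls short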;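 note: 0% = neutral control wells and 100% = parthenolide positive control wells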
Cneo AK release = Cryptococcus neoformans lysis via adenylate kinase release | C. neoformans lysis, adenylate kinase release luminescence, 4 h; normalised: neutral wells 0, clomiphene wells 100 | lysis activity, % at 15 µM | 360,000 tested, 0.2% active | AID 651654;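 active = mean lysis activity across replicates of at least 80%, whatever share of replicates individually reach that level; inactive = mean lysis activity below 80%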
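Assay system: Cryptococcus neoformans yeast cells / Dosing: single-point compound dose / Timing: 4 h at 37 °C static, read 1 h later / Measured by: luminescence of released adenylate kinase using an AK detection reagent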
An asterisk follows results filed as active; ? = inconclusive; / = not tested or not shown. This is a sample that favours compounds with a hit; in the whole collection about 1.5% have one here.

SMILES	Wnt act	PGC1a acetyl inh	MITF TRPM1 HTS	Cneo AK release
COc1ccc(NC(=O)c2cccc(OC(F)F)c2)cc1Cl	/	-1.6	51.8	-3.2
COc1ccc(CN(C)C[C@@H]2Oc3ccc(NC(=O)Cc4ccccc4)cc3CC(=O)N([C@@H](C)CO)C[C@H]2C)cc1	/	-4.5	/	/
O=C(NCCc1ccccc1F)C(=O)Nc1nccs1	36.6*	4.6	23.8	0.9
CC(C)C#Cc1cnc2c(c1)C(=O)N([C@H](C)CO)C[C@H](C)[C@@H](CN(C)C(=O)c1ccccn1)O2	/	0.2	/	-4.3
C=CCn1c2ccccc2c(=O)c2cc(C#CC[C@@H](C)O)ccc21	36.1*	12.7	94.2*	-5.2
CC(C)NC(=O)Nc1ccc2c(c1)C(=O)N([C@@H](C)CO)C[C@@H](C)[C@@H](CN(C)C(=O)NC(C)C)OCCCC[C@@H](C)O2	/	/	/	113.5*
O=C(O)CN1C(=O)/C(=C/C=C/c2ccccc2)SC1=S	49.0*	/	4.2	/
CCC(=O)N(C)C[C@@H]1Oc2cc(C3=CCCCC3)ccc2S(=O)(=O)N([C@H](C)CO)C[C@@H]1C	/	-13.8	/	/
C[C@@H]1CCCCO[C@@H](CN(C)Cc2ccc(C(F)(F)F)cc2)[C@H](C)CN([C@H](C)CO)C(=O)c2cc(NS(=O)(=O)c3cn(C)cn3)ccc2O1	/	0.0	/	-1.6
CCOc1ccc(Nc2ncnc3ccc([N+](=O)[O-])cc23)cc1	-5.3	49.6*	9.0	/
CC(=O)NC(c1cccc(F)c1)c1nc(-c2cccc(C(C)C)c2)cs1 (configuration not stated)	0.3	99.5*	/	-1.1
CC(=O)Nc1ccc(NC(=O)C(C)OC(=O)/C(C#N)=C/c2ccc(N(C)C)cc2)cc1 (configuration not stated)	19.5	3.7	81.2*	-4.5
CC(C)NC(NC(=O)Cc1ccccc1)C(Cl)(Cl)Cl (configuration not stated)	/	/	8.5	-4.4
COc1ccc2cc(C(=O)NCc3ccco3)c(=Nc3ccc(C(=O)O)cc3)oc2c1	42.3*	-6.0	-6.6	-2.2
CC(=O)c1sc(NC(=O)c2oc3ccc(F)cc3c2C)nc1C	39.4*	1.2	66.3	-2.3
CCC(=O)Nc1ccc(OCc2nc3ccccc3s2)cc1	41.2*	/	4.9	/
CC(C)c1cn(CC[C@@H]2CC[C@H](NS(=O)(=O)Cc3ccccc3)[C@@H](CO)O2)nn1	/	2.1	/	1.3
Nc1nc(-c2ccccc2)cc(N2CCCCC2)n1	/	/	-32.2	-1.7
CCCc1nc2c3ccccc3ccn2c1Cc1ccccc1	33.5*	-4.4	/	4.1
O=C(CSc1nncs1)NCCCc1ccccc1	77.9*	/	3.5	/
CCC(C)NC(=O)c1cc(-c2ccc(OC)cc2)on1 (configuration not stated)	/	12.7	101.4*	-10.0
Oc1cc(Nc2ccccc2)cc2cccnc12	79.8*	7.8	-56.7	-9.1
COCC1CCCN(C(=O)c2cc(COc3ccc(C(C)=O)cc3)on2)C1 (configuration not stated)	35.5*	5.2	46.7	0.6
C=CCOc1ccc(/C=N/Nc2ccccn2)cc1OC	-1.0	-6.9	?	-1.1
Cc1nc2ccc(NC(=O)c3ccc(Cl)s3)cc2s1	12.3	-9.7	87.1*	-2.2
SMILES	Wnt act	PGC1a acetyl inh	MITF TRPM1 HTS	Cneo AK release
CCSc1nnc([C@H](Cc2ccccc2)NC(=O)OC(C)(C)C)o1	/	-3.2	17.3	2.8
O=C(COc1ccc(Cl)cc1)Nc1cccc(-c2ccc(N3CCOCC3)nn2)c1	29.9	0.0	70.6	-4.6
C[C@H]1CN([C@@H](C)CO)C(=O)c2cccc(NC(=O)CCCCCC(=O)Nc3ccccc3N)c2O[C@H]1CN(C)C(=O)NC1CCCCC1	/	-4.1	/	/
CCC(=O)Nc1ccc2c(c1)Cc1cc([N+](=O)[O-])ccc1-2	48.2*	0.7	92.8*	0.6
CC(C)Sc1nc2ccccc2n1CC(N)=O	44.3*	-3.5	/	-1.2
C[C@@H]1CN([C@@H](C)CO)C(=O)c2cc(NS(=O)(=O)c3ccc(F)cc3)ccc2O[C@@H](C)CCCCO[C@H]1CN(C)C(=O)Nc1ccccc1	/	-23.0	/	1.1
COc1ccc(NC(=O)Nc2cc(C)ccn2)cc1	43.9*	1.3	9.0	-4.4
CCOC(=O)CN1C(=O)S/C(=C/c2cc(C)n(C)c2C)C1=O	40.5*	5.2	87.8*	-2.2
CN(C)c1ccc(/C=N/Nc2nc3ccccc3o2)cc1	26.6	-4.3	-9.0	-1.0
NNc1nc(-c2ccccc2)nc2sc3c(c12)CCCC3	/	-3.8	15.6	-6.8
COc1ccc(S(=O)(=O)N(C)C[C@@H]2Oc3ccc(NC(=O)Nc4cccc5ccccc45)cc3CC(=O)N([C@@H](C)CO)C[C@@H]2C)cc1	/	3.7	/	/
O=C(/C=C/c1ccco1)NCCc1ccccc1	55.1*	-2.0	63.4	-3.0
CN1C(=O)c2cc(NC(=O)NC3CCCC3)ccc2OC[C@@H]2O[C@@H](CC(=O)NC3CCC3)CC[C@H]21	/	-0.3	/	-1.4
Cc1ccc(S(=O)(=O)/N=C2\C=C(Nc3cccc(C(=O)O)c3)C(=O)c3ccccc32)cc1	-0.8	-1.1	-2.3	4.1
CCc1c(C(=O)Nc2ccc(C)c(C)c2)[nH]c(C)c1C(C)=O	11.8	1.4	88.5*	-4.4
N/C(CS(=O)(=O)c1ccccn1)=N\OC(=O)c1ccccc1Cl	54.0*	-2.0	/	-2.7
CCOC(=O)C1CCN(C(=O)c2cc(COc3ccc(F)cc3F)on2)CC1	17.0	2.8	111.1*	1.9
O=C(Nc1ccc(-n2ccc(C(F)(F)F)n2)cc1)c1cccs1	23.1	/	122.9*	2.3
C[C@H](CO)N1C[C@H](C)[C@@H](CN(C)Cc2ccc(-c3ccccc3)cc2)Oc2ccc(NC(=O)Nc3ccc(C(F)(F)F)cc3)cc2C1=O	/	-17.8	/	98.7*
Clc1ccc(/C=N/Nc2ncnc3nc[nH]c23)cc1	0.1	-0.4	187.1*	-1.1
CC(C)c1[nH]nc2c1C(C1C=CCCC1)C(C#N)=C(N)O2 (configuration not stated)	46.1*	/	-10.3	/
COc1ccc(-c2cnc3c(c2)C(=O)N([C@@H](C)CO)C[C@@H](C)[C@@H](CN(C)S(C)(=O)=O)O3)cc1	/	1.4	/	93.5*
COc1ccc2nc(-c3ccccc3)[nH]c2c1	75.2*	3.6	/	-2.5
O/N=C/c1ccc2cccc(O)c2n1	3.0	3.1	-5.9	4.4
CC(C)c1ccc(-n2nc3ccc(N)cc3n2)cc1	37.5*	10.9	-16.8	-4.1
SMILES	Wnt act	PGC1a acetyl inh	MITF TRPM1 HTS	Cneo AK release
O=C(/C(=C(\O)c1ccccc1)c1nc2ccccc2[nH]1)c1ccccc1	0.7	-4.3	23.8	-2.1
C[C@@H]1CN([C@H](C)CO)C(=O)c2cc(C#Cc3cccnc3)cnc2O[C@H]1CN(C)C(=O)CN(C)C	/	36.8	/	-18.6
O=C(C[C@H]1C=C[C@@H](NC(=O)CC2CC2)[C@@H](CO)O1)NCc1ccccc1	/	4.2	/	/
C[C@H](CO)N1C[C@H](C)[C@H](CN(C)C(=O)Nc2cccc3ccccc23)Oc2ncc(/C=C/c3ccccc3)cc2C1=O	/	2.5	/	10.7
CCCN1C[C@H](C)[C@@H](OC)CN(C)C(=O)c2cc(NC(=O)Nc3ccccc3F)ccc2OC[C@H]1C	/	9.1	/	-2.0
Cc1nc2ccc(NC(=O)CSc3ccccc3)cc2s1	50.0*	0.6	98.2*	-1.6
Cc1cc(OCc2nc3ccccc3s2)ccc1N	41.4*	-11.0	/	/
O=C(Nc1nccs1)c1ccc2ccccc2c1	21.7	-14.6	47.3	-9.5
COc1ccc(C(=O)/C=C/Nc2cc(C)ccn2)cc1	-0.8	-16.8	/	-6.6
O=C(CSc1nncs1)NCCNC(=O)CSc1nncs1	-4.4	/	-2.6	/
